Among the data in ChEMBL document CHEMBL1131544, “Synthesis and antioxidant activity of novel amphipathic derivatives of tea polyphenol” (Bioorg Med Chem Lett, 1998) are IC50 values, retold here.

Type in all cases: functional
Experiment [1] can be described thus: Inhibitory activity against lipid peroxidation of egg-phosphatidylcholine (PC) liposome caused by lipid-soluble radical initiator [2,2'-azobis(2,4- dimethylvaleronitrile] (AMVN). The method in brief:
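Egg PC liposomes (0.65 ml) incubated with sample in DMSO plus AMVN (8 mM DMSO stock) and water, 37°C, 20 min, capped tube. Stopped with thiobarbituric acid/trichloroacetic acid/HCl, heated 100°C 15 min, ice-cooled, centrifuged; TBARS in supernatant read at 535 nm. IC50 against lipid peroxidation.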

Experiment [2] in a line: Inhibitory activity against lipid peroxidation of egg-phosphatidylcholine (PC) liposome caused by water-soluble radical initiator [2,2'-azobis(2-amidinopropane) dihydrochloride] (AAPH). In short, it runs like this: (§1)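 Egg PC liposome peroxidation driven by water-soluble initiator AAPH (0.21 M aqueous stock, 150 µl) with sample in DMSO; 37°C for 20 min, capped tube. TBA reagent (0.375% TBA, 15% TCA, 0.25 N HCl) added, 100°C 15 min, cooled, spun; thiobarbituric acid reactive substances measured at 535 nm to give IC50.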

Experiment [3] is described as follows: Inhibitory activity against lipid peroxidation of egg-phosphatidylcholine (PC) liposome caused by water-soluble radical initiator [2,2'-azobis(2-amidinopropane) dihydrochloride] (AAPH); strongly aggregated and precipitated the lipids, hence not eva luated. The method in brief: as §1

Consider `CCCCCCCCOC(=O)c1cc(O)c(O)c(O)c1` [OCTYL_GALLATE], for which the 50% inhibitory concentration (IC50) (commonly the concentration at which inhibition is half-maximal) in experiment [1] is 188 µM; in experiment [2] it was 18.6 µM.

Turning to `CCCCCCCCSCc1c(O)c(CSCCCCCCCC)c2c(c1O)[C@H](SCCCCCCCC)[C@@H](OC(=O)c1cc(O)c(O)c(O)c1)[C@@H](c1cc(O)c(O)c(O)c1)O2`, the half-maximal inhibitory concentration (IC50) in experiment [1] was found to be 19.4 µM; in experiment [2], 135 µM.

For `CCCCCCCCSCc1c(O)c(CSCCCCCCCC)c2c(c1O)C[C@@H](OC(=O)c1cc(O)c(O)c(O)c1)[C@@H](c1cc(O)c(O)c(O)c1)O2`, the half-inhibitory concentration (IC50) amounted to 60 µM in experiment [1] and 7.9 µM in experiment [2]. For `O=C(O[C@@H]1Cc2c(O)c(CSCc3ccccc3)c(O)c(CSCc3ccccc3)c2O[C@@H]1c1cc(O)c(O)c(O)c1)c1cc(O)c(O)c(O)c1`, the figures for the half-maximal inhibitory concentration (IC50) in experiment [1] and in experiment [2] were 432 µM and 9.6 µM, respectively. `Cc1c(C)c2c(c(C)c1O)CC[C@@](C)(CCC[C@H](C)CCC[C@H](C)CCCC(C)C)O2` [ALPHA-TOCOPHEROL]: the IC50 in experiment [1] was determined as 5.9 µM; in experiment [2], 40.3 µM. With `CCCCCCCCCCCCCCCCCCNC(=O)Oc1c(O)cc(C(=O)O[C@@H]2Cc3c(O)cc(O)cc3O[C@@H]2c2cc(O)c(O)c(O)c2)cc1O`, the half-inhibitory concentration (IC50) in experiment [1] worked out at 22.1 µM; in experiment [2], 24.6 µM. On to `O=C(O[C@H]1[C@@H](c2cc(O)c(O)c(O)c2)Oc2cc(O)cc(O)c2[C@@H]1SCCO)c1cc(O)c(O)c(O)c1`, for which the IC50 was > 500 µM in experiment [1] and 20.5 µM in experiment [2]. As for `COC(=O)CSCc1c(O)c(CSCC(=O)OC)c2c(c1O)C[C@@H](OC(=O)c1cc(O)c(O)c(O)c1)[C@@H](c1cc(O)c(O)c(O)c1)O2`, the concentration for half-maximal inhibition (IC50) in experiment [1] is > 500 µM; in experiment [2], 12 µM. `CCCCCCCCSCc1c(O)c(CSCCCCCCCC)c2c(c1O)[C@H](SCCO)[C@@H](OC(=O)c1cc(O)c(O)c(O)c1)[C@@H](c1cc(O)c(O)c(O)c1)O2`: the IC50 in experiment [1] was found to be 60.8 µM; in experiment [2], 8.8 µM.

Regarding `CCCCCCCCCCCCCCCCCCSCc1c(O)c(CSCCCCCCCCCCCCCCCCCC)c2c(c1O)C[C@@H](OC(=O)c1cc(O)c(O)c(O)c1)[C@@H](c1cc(O)c(O)c(O)c1)O2`, the IC50 entry in experiment [3] is on record as “No effect”. With `O=C(O[C@@H]1Cc2c(O)cc(O)cc2O[C@@H]1c1cc(O)c(O)c(O)c1)c1cc(O)c(O)c(O)c1` [EPIGALOCATECHIN GALLATE], the half-maximal inhibitory concentration (IC50) was > 500 µM in experiment [1] and 20.8 µM in experiment [2]. Consider `CCCCCCCCCCCCCCCCSCc1c(O)c(CSCCCCCCCCCCCCCCCC)c2c(c1O)C[C@@H](OC(=O)c1cc(O)c(O)c(O)c1)[C@@H](c1cc(O)c(O)c(O)c1)O2`, for which the 50% inhibitory concentration (IC50) entry in experiment [3] is “No effect”.

For the molecule `C=CCSCc1c(O)c(CSCC=C)c2c(c1O)C[C@@H](OC(=O)c1cc(O)c(O)c(O)c1)[C@@H](c1cc(O)c(O)c(O)c1)O2`, the 50% inhibitory concentration (IC50) in experiment [1] was > 500 µM; in experiment [2], 11.6 µM.
